Measurements reported in article PMC9973464 (Haematologica, 2022).
Several values for one entry are separate records, joined by “and”; a condition that tells them apart may be missing. Identical values can stand only once.

Experiments:
[1] = test system: R/R AML patients; conditions: cited from earlier work
[2] = test system: dogs; assay: Pre-clinical toxicology study, daily oral gavage, dogs; type: in vivo; conditions: daily oral gavage for 14 days to 3 months
[3] = target: T1, FLT3 (Homo sapiens, UniProt P36888); assay: Plasma inhibitory activity; type: cell-based
T1 sequence (P36888 610-943 limits assumed): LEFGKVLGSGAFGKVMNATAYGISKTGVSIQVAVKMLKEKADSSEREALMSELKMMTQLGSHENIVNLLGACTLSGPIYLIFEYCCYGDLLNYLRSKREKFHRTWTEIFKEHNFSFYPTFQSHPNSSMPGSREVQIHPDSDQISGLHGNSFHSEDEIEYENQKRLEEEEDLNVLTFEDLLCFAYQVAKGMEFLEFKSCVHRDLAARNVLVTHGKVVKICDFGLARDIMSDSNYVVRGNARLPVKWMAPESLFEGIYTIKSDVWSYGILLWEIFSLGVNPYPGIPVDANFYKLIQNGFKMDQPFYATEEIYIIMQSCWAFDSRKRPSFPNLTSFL
How it was run: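 Steady-state trough plasma was drawn before dosing on Cycle 1 day 15. An FLT3-ITD-expressing AML cell line was incubated in this plasma. FLT3 phosphorylation was quantified against baseline plasma and reported as % of baseline. Drug level in the same sample was measured by mass spectrometry. Reference curve: normal donor plasma spiked with test compound, Molm-14 cells 1 h, immunoblot for pFLT3.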

[4] = test system: rats; assay: Pre-clinical toxicology study, daily oral gavage, rats; type: in vivo; conditions: daily oral gavage for 14 days to 3 months
[5] = test system: human platelets; assay: In vitro platelet aggregation assay in platelet rich plasma; type: cell-based
[6] = Phase Ib trial: plasma pharmacokinetics; type: in vivo, human
[7] = test system: patients with R/R AML; assay: Phase Ib trial: response and antileukemic activity; type: in vivo, human
How it was run: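 Multicenter, open-label phase Ib dose escalation (3+3) of oral single agent given QD or BID in 28-day cycles until progression or unacceptable toxicity. Started at 60 mg QD with 20 mg increments. Response was judged by Revised IWG AML criteria, with modifications.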

[8] = test system: lymphoma patients; conditions: target SYK; cited from earlier work
[9] = test system: FLT3 isoforms; conditions: evaluation of additional kinases; cited from earlier work
[10] = test system: patients with R/R AML; assay: Phase Ib dose-escalation trial of oral mivavotinib: safety, DLT, MTD/RP2D; type: in vivo, human

CCc1nc(C(N)=O)c(Nc2ccc(N3CCC(N4CCN(C)CC4)CC3)c(OC)c2)nc1NC1CCOCC1 [gilteritinib]
median time to achieve best response [1]: 48 days

Cn1cc(-c2nc(N[C@@H]3CCCC[C@@H]3N)c(F)c3c2C(=O)NC3)cn1 [mivavotinib]
dose at which GI mucosal hemorrhage was dose limiting [2]: ≥ 10 mg/kg
dose at which GI mucosal hemorrhage was present [2]: ≥ 3 mg/kg
in vivo FLT3 inhibition by PIA, comparison of dose levels ([3]; 80 mg BID, trough plasma): most effective FLT3 inhibition
consistent or sustained 90% FLT3 inhibition ([3]; 140 mg QD or 60 mg BID): neither selected RP2D, 140 mg QD or 60 mg BID, achieved a consistent or sustained 90% FLT3 inhibition
FLT3 inhibition ([3]; 140 mg QD, by Cycle 1 day 15, initial evidence): at least 90%
dose at which GI mucosal hemorrhage was present [4]: ≥ 30 mg/kg
effect on platelet aggregation caused by adenosine diphosphate [5]: prevented aggregation
effect on platelet aggregation caused by collagen ([5]; 1.07 µM mivavotinib): prevented aggregation
inhibition of platelet aggregation ([5]; 0.107 mM mivavotinib): not observed
effect on platelet aggregation caused by collagen ([5]; 10.7 mM mivavotinib, collagen (2 mg/mL)): prevented aggregation
dose proportionality of plasma exposure ([6]; dose ranges studied, 60-160 mg QD or 60-80 mg BID): generally dose proportional
Cmax ([6]; human, plasma, oral, 140 mg): 574 ng/mL and 1.07 µM
Tmax ([6]; human, plasma, po): 1 to 3 h
reduction in marrow blast percentage, range ([7]; 13 patients with FLT3 mutations): 22.5-98.6%
patients with PD ([7]; 33 response-evaluable patients): 5
patients with clinical benefit despite PD ([7]; 33 response-evaluable patients): 4
patients with stable disease ([7]; 33 response-evaluable patients): 19
complete responses (4 with incomplete count recovery) ([7]; 43 patients enrolled): 5
patients with a ≥50% reduction in peripheral blast count from baseline ([7]; BID dosing): 9 of 12
patients with a ≥50% reduction in peripheral blast count from baseline ([7]; QD dosing): 12 of 21
patients with a ≥50% reduction in peripheral blast count from baseline ([7]; across all dose levels): 21 of 33
objective responses with incomplete count recovery (CRi) ([7]; of 19 patients with FLT3 mutations treated at 120, 140, or 160 mg QD or BID): 3
dose identified for expansion [8]: 100 mg QD
activity against FLT3 isoforms [9]: 1.6 to 7.6 ng/mL
DLT ([10]; 60 mg BID, 8 patients): No episodes of DLT were observed
drug-related SAE gastric hemorrhage ([10]; 3 patients, who received 80 mg BID): 7%
maximum tolerated dose (MTD), BID dosing regimen ([10]; BID dosing regimen): 60 mg BID
recommended phase II dose (RP2D) ([10]; QD dosing regimen): 140 mg QD
maximum tolerated dose (MTD), QD dosing regimen ([10]; QD dosing up to 160 mg QD, per protocol): not reached
on-study deaths ([10]; after informed consent and ≤28 days after last dose): 26
patients with ≥1 TEAE assessed by the investigator as related to mivavotinib ([10]; all 43 patients): 84%
intracranial bleeding considered grade ≥3 ([10]; all doses): 4 patients
patients with GI tract bleeding considered grade ≥3 ([10]; all doses): 7 patients
patients with GI-related or central nervous system-related bleeding event leading to study discontinuation ([10]; all doses): 9 patients
patients with bleeding involving the GI tract ([10]; all doses): Thirteen
patients with intracranial bleeding ([10]; all doses): Seven
patients who discontinued mivavotinib due to a TEAE ([10]; all patients): 67%
patients with drug-related SAE ([10]; all patients): 28%
bleeding events leading to discontinuation considered related to mivavotinib ([10]; of 9 patients): 5
fatal grade ≥3 bleeding events ([10]; of eleven patients with grade ≥3 bleeding events): 2
median day of occurrence of all bleeding events ([10]; range -1 to 262): 22 days
